From ChEMBL document CHEMBL1151801, “Synthesis of new indeno[1,2-e]pyrimido[4,5-b][1,4]diazepine-5,11-diones as potential antitumor agents” (2008)
Active and inactive are the calls of the source.

Key:
BT-549 = assay: Antitumor activity against human BT549 cells after 48 hrs by SRB assay; assay type: functional; details: BT-549, 48 h
How it was run: (§1)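 NCI in vitro human tumor cell line screen. Cells were exposed continuously to compound for 48 h at five concentration levels (100, 10, 1.0, 0.1 and 0.01). Growth was estimated by sulforhodamine B protein staining. GI50 is the concentration giving a 50% reduction in net protein increase relative to control cells over the incubation.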

SF-268 = assay: Antitumor activity against human SF268 cells after 48 hrs by SRB assay; assay type: functional; details: SF-268, 48 h; how it was run: as §1
K562 = assay: Antitumor activity against human K562 cells after 48 hrs by SRB assay; assay type: functional; details: K562, 48 h; how it was run: as §1
MDA-MB-435 = assay: Antitumor activity against human MDA-MB-435 cells after 48 hrs by SRB assay; assay type: functional; details: MDA-MB-435, 48 h; how it was run: as §1
A549 = assay: Antitumor activity against human A549 cells after 48 hrs by SRB assay; assay type: functional; details: A549, 48 h; how it was run: as §1
NCI-H522 = assay: Antitumor activity against human NCI-H522 cells after 48 hrs by SRB assay; assay type: functional; details: NCI-H522, 48 h; how it was run: as §1
SNB-75 = assay: Antitumor activity against human SNB75 cells after 48 hrs by SRB assay; assay type: functional; details: SNB-75, 48 h; how it was run: as §1
OVCAR-3 = assay: Antitumor activity against human OVCAR-3 cells after 48 hrs by SRB assay; assay type: functional; details: OVCAR-3, 48 h; how it was run: as §1
HOP-62 = assay: Antitumor activity against human HOP62 cells after 48 hrs by SRB assay; assay type: functional; details: HOP-62, 48 h; how it was run: as §1
HT-29 = assay: Antitumor activity against human HT-29 cells after 48 hrs by SRB assay; assay type: functional; details: HT-29, 48 h; how it was run: as §1
MDA-MB-231 = assay: Antitumor activity against human MDA-MB-231 cells after 48 hrs by SRB assay; assay type: functional; details: MDA-MB-231, 48 h; how it was run: as §1
SF-295 = assay: Antitumor activity against human SF295 cells after 48 hrs by SRB assay; assay type: functional; details: SF-295, 48 h; how it was run: as §1
OVCAR-8 = assay: Antitumor activity against human OVCAR8 cells after 48 hrs by SRB assay; assay type: functional; details: OVCAR-8, 48 h; how it was run: as §1
OVCAR-4 = assay: Antitumor activity against human OVCAR4 cells after 48 hrs by SRB assay; assay type: functional; details: OVCAR-4, 48 h; how it was run: as §1
NCI/ADR-RES = assay: Antitumor activity against human NCI/ADR-RES cells after 48 hrs by SRB assay; assay type: functional; how it was run: as §1
DU-145 = assay: Antitumor activity against human DU145 cells after 48 hrs by SRB assay; assay type: functional; details: DU-145, 48 h; how it was run: as §1
786-0 = assay: Antitumor activity against human 786-0 cells after 48 hrs by SRB assay; assay type: functional; details: 786-0, 48 h; how it was run: as §1
CCRF-CEM = assay: Antitumor activity against human CCRF-CEM cells after 48 hrs by SRB assay; assay type: functional; how it was run: as §1
[1] = Antitumor activity against human Hs 578T cells after 48 hrs by SRB assay; assay type: functional; how it was run: as §1
UO-31 = assay: Antitumor activity against human UO31 cells after 48 hrs by SRB assay; assay type: functional; details: UO-31, 48 h
How it was run: (§2)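 NCI in vitro human tumor cell line screen. Continuous 48 h drug exposure at five concentrations (100, 10, 1.0, 0.1 and 0.01 µM). Cell growth estimated by sulforhodamine B protein staining. GI50 defined as the concentration giving 50% reduction in net protein increase versus control cells over the incubation.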

MCF7 = assay: Antitumor activity against human MCF7 cells after 48 hrs by SRB assay; assay type: functional; details: MCF7, 48 h; how it was run: as §1
SF-539 = assay: Antitumor activity against human SF539 cells after 48 hrs by SRB assay; assay type: functional; details: SF-539, 48 h; how it was run: as §1
HCT-116 = assay: Antitumor activity against human HCT116 cells after 48 hrs by SRB assay; assay type: functional; details: HCT-116, 48 h; how it was run: as §1
HL-60(TB) = assay: Antitumor activity against human HL-60(TB) cells after 48 hrs by SRB assay; assay type: functional; details: HL-60, 48 h; how it was run: as §1
HCT-15 = assay: Antitumor activity against human HCT15 cells after 48 hrs by SRB assay; assay type: functional; details: HCT-15, 48 h; how it was run: as §1
COLO 205 = assay: Antitumor activity against human COLO205 cells after 48 hrs by SRB assay; assay type: functional; details: COLO 205, 48 h; how it was run: as §1
NCI-H226 = assay: Antitumor activity against human NCI-H226 cells after 48 hrs by SRB assay; assay type: functional; details: NCI-H226, 48 h; how it was run: as §1
MOLT-4 = assay: Antitumor activity against human MOLT4 cells after 48 hrs by SRB assay; assay type: functional; details: MOLT-4, 48 h; how it was run: as §1
NCI-H23 = assay: Antitumor activity against human NCI-H23 cells after 48 hrs by SRB assay; assay type: functional; details: NCI-H23, 48 h; how it was run: as §1
IGROV-1 = assay: Antitumor activity against human IGROV1 cells after 48 hrs by SRB assay; assay type: functional; details: IGROV-1, 48 h; how it was run: as §1
PC-3 = assay: Antitumor activity against human PC3 cells after 48 hrs by SRB assay; assay type: functional; details: PC-3, 48 h; how it was run: as §1
CAKI-1 = assay: Antitumor activity against human Caki1 cells after 48 hrs by SRB assay; assay type: functional; details: CAKI-1, 48 h; how it was run: as §1
NCI-H322M = assay: Antitumor activity against human NCI-H322M cells after 48 hrs by SRB assay; assay type: functional; how it was run: as §1
SW-620 = assay: Antitumor activity against human SW620 cells after 48 hrs by SRB assay; assay type: functional; details: SW-620, 48 h; how it was run: as §2
SR = assay: Antitumor activity against human SR cells after 48 hrs by SRB assay; assay type: functional; how it was run: as §1
HCC 2998 = assay: Antitumor activity against human HCC2998 cells after 48 hrs by SRB assay; assay type: functional; details: HCC 2998, 48 h; how it was run: as §1
NCI60 = assay: Antitumor activity against human NCI60 cells at 1 uM; assay type: functional, cell-based
ACHN = assay: Antitumor activity against human ACHN cells after 48 hrs by SRB assay; assay type: functional; how it was run: as §1
[2] = read-out: LC50 (the source's name)

## CSc1nc2c(c(=O)[nH]1)NC1=C(C(=O)c3ccccc31)C(c1ccccc1)N2 (stereo not given)
BT-549
  GI50: 5.35 µM
BT-549; [2]
  CC50: > 100 µM
SF-268
  GI50: 4.55 µM
SF-268; [2]
  CC50: > 100 µM
K562
  GI50: 1270 nM
  LC50: > 100 µM
MDA-MB-435
  GI50: 490 nM
  LC50: > 100 µM
A549
  GI50: 6.98 µM
A549; [2]
  CC50: > 100 µM
NCI-H522
  GI50: 1410 nM
NCI-H522; [2]
  CC50: > 100 µM
SNB-75
  GI50: 1270 nM
  LC50: > 100 µM
OVCAR-3
  GI50: 2120 nM
OVCAR-3; [2]
  CC50: 46.4 µM
HOP-62
  GI50: 5.37 µM
HOP-62; [2]
  CC50: > 100 µM
HT-29
  GI50: 2970 nM
  LC50: > 100 µM
MDA-MB-231
  GI50: 4.09 µM
  LC50 (lethal concentration, 50% net cell kill): > 100 µM
SF-295
  GI50: 1910 nM
SF-295; [2]
  CC50: > 100 µM
OVCAR-8
  GI50: 19.1 µM
  LC50 (concentration causing 50% net cell kill): > 100 µM
OVCAR-4
  GI50: 5.62 µM
OVCAR-4; [2]
  CC50: > 100 µM
NCI/ADR-RES
  GI50: 4.54 µM
  LC50: > 100 µM
DU-145
  GI50: 13.4 µM
DU-145; [2]
  CC50: > 100 µM
786-0
  GI50: 6.44 µM
786-0; [2]
  CC50: > 100 µM
CCRF-CEM
  GI50: 5.92 µM
CCRF-CEM; [2]
  CC50: > 100 µM
[1]
  GI50: 2100 nM
[1]; [2]
  CC50: > 100 µM
UO-31
  GI50: 5.23 µM
UO-31; [2]
  CC50: > 100 µM
MCF7
  GI50: 2400 nM
  LC50 (concentration causing 50% net cell kill): > 100 µM
SF-539
  GI50: 2840 nM
  LC50 (concentration killing 50% of cells): > 100 µM
HCT-116
  GI50: 4.21 µM
  LC50 (50% lethal concentration): > 100 µM
HL-60(TB)
  GI50: 2510 nM
  LC50: > 100 µM
HCT-15
  GI50: 2800 nM
  LC50 (concentration killing 50% of starting cells): > 100 µM
COLO 205
  GI50: 3.53 µM
COLO 205; [2]
  CC50: > 100 µM
NCI-H226
  GI50: 4.2 µM
  LC50: > 100 µM
MOLT-4
  GI50: 5.24 µM
  LC50: > 100 µM
NCI-H23
  GI50: 5.82 µM
  LC50: > 100 µM
IGROV-1
  GI50: 4.54 µM
IGROV-1; [2]
  CC50: > 100 µM
PC-3
  GI50: 3.64 µM
PC-3; [2]
  CC50: > 100 µM
CAKI-1
  GI50: 2180 nM
  LC50: > 100 µM
NCI-H322M
  GI50: 13.5 µM
NCI-H322M; [2]
  CC50: > 100 µM
SW-620
  GI50: 2920 nM
  LC50: > 100 µM
SR
  GI50: 1510 nM
  LC50 (concentration killing 50% of cells): > 100 µM
HCC 2998
  GI50: 6.75 µM
HCC 2998; [2]
  CC50: > 100 µM
NCI60
  Activity: Active
ACHN
  GI50: 3.73 µM
ACHN; [2]
  CC50: > 100 µM
